Screening results deposited in PubChem by Broad Institute.
SIRT5 inh: sirtuin-5 (human) deacylase inhibition. Purified SirT5, succinyl-peptide AMC, trypsin-coupled fluorescence. 330,000 compounds, 1.1% hits. inhibition, % at 15 µM; in the data active means inhibition above about 15%; inconclusive means no clear call, values can overlap the other calls
MLL AF4-AF9 inh: blocks AF4 peptide binding to human AF9. 350,000 compounds, 0.47% hits. inhibition, % at 10 µM. AlphaScreen, biotin-AF4 peptide binding to FLAG-AF9. AID 651704. P42568;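 active means every replicate reaching a set inhibition limit, whatever the replicate mean, cut at about 25% in these data; inconclusive means mean inhibition reaches that limit but some replicates miss it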;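 further: 0% = plate neutral control median and 100% = total signal loss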
Target sequence (P42568 whole entry, looked up): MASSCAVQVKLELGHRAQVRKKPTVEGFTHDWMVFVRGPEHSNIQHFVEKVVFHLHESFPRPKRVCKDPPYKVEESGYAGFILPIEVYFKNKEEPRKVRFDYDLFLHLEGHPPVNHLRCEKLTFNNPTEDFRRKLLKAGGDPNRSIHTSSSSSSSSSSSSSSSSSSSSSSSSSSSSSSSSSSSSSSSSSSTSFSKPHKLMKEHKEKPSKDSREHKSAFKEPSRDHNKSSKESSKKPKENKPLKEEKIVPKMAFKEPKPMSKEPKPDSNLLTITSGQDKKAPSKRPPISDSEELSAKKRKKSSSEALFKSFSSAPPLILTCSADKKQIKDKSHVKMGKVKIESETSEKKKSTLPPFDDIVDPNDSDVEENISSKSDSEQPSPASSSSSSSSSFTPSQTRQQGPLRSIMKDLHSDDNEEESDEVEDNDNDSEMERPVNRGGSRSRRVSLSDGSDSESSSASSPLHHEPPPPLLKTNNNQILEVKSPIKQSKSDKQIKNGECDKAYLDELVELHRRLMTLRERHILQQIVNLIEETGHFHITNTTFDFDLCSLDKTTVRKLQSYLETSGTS
S100A4 inh HTS: blocks human S100A4 binding to myosin IIA peptide | inhibition, % at 10.7 µM | S100A4/TAMRA-MyoIIA peptide fluorescence polarization | P26447 | 360,000 compounds, 0.14% hits | AID 652163;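 active means mean inhibition of at least 70% across replicates, with every replicate also reaching that level; inconclusive means mean inhibition reaches 70% but some replicates fall short; inactive means mean inhibition below 70%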
Target sequence (P26447 whole entry, looked up): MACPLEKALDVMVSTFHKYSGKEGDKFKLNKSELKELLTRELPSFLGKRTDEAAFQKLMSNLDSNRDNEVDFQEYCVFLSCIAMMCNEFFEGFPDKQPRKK
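Test system: S100A4 monomer protein. Medium: HEPES buffer with Ca2+, pH 7.2. Reagent: fluorescent myosin IIA peptide, 5 nM. Compound dosing: single-point compound testing. Timing: 5 min between mix addition and reading. Benchmarks: DMSO neutral and TFP positive wells.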
DENV2 CPE rescue: inhibitors of DENV2 cytopathic effect; DENV2-infected cells, cytopathic effect rescue, plate reader; CPE inhibition, % at 9.99 µM; 350,000 compounds, 1.7% hits; in the data active means CPE inhibition above about 20%, passing the limit was not always enough; inconclusive means no clear call, values can overlap the other calls; tested in BHK-21 cells;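 further: 0% = median of neutral control wells and 100% = median of positive control wells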
CaV13 FRET inh: Primary screen for inhibitors of IQ motif and Ca2+-dependent inactivation inhibitor domain binding in CACNA1D, Förster resonance energy transfer in living cells, …; HEK cells, CFP/YFP FRET ICDI-IQ, plate reader, 10 min; percent FRET-ratio fall versus neutral wells; inhibition, % at 12.3 µM; 340,000 compounds, 0.098% hits;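 active means mean replicate inhibition of at least 30% and at least 1% of replicates passing that level; inconclusive means only one of the two criteria is met; inactive means neither criterion is met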;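 further: 0% = median of the neutral control wells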
Numbers without * were called inactive; ? = inconclusive; / = no result given; ! = not confirmed by another sample. In the library only some 2.7% were active in any assay of this set; here they are far more common.

SMILES	SIRT5 inh	MLL AF4-AF9 inh	S100A4 inh HTS	DENV2 CPE rescue	CaV13 FRET inh
Cc1cc(C(=O)Nc2cccc3c2O[C@@H](CN(C)C(=O)Nc2ccc(F)cc2)[C@@H](C)CN([C@@H](C)CO)C3=O)n(C)n1	-1.3	-2.2	-2.6	17.1	/
O=C(CC(F)(F)F)N1C[C@@H]2[C@H](c3ccccc31)[C@H](CO)N2C(=O)C1CCCC1	/	-2.3	-8.8	21.0*	/
O=C(Nc1nccs1)[C@@H]1[C@@H](CO)[C@@H]2Cn3c(cccc3=O)[C@@H]2N1C(=O)C1CCC1	4.8	-0.6	7.2	-3.6	/
Cc1cc(OC(=O)c2ccc(Cl)cc2Cl)c([N+](=O)[O-])c(=O)[nH]1	7.2	36.9*	-1.8	-0.1	-5.5
CN(C(=O)c1ccc(Br)o1)C1CCCCC1	0.5	-1.2	-1.6	60.8*	-2.8
CCOC(=O)N(C)C[C@@H]1OCc2cnnn2CCCC(=O)N([C@@H](C)CO)C[C@@H]1C	-0.4	-1.3	-6.1	70.1*!	-5.0
CN(C)CC(=O)Nc1ccc2c(c1)[C@H]1C[C@@H](CC(=O)NCc3cccnc3)O[C@@H](CO)[C@H]1O2	-2.9	-0.4	-12.7	-2.7	/
CN(C)C(=O)c1cccc(-c2ccc3c(c2)[C@@H]2[C@@H](CCN2C(=O)C2CCCC2)[C@H](CO)N3)c1	2.4	12.4	-43.1	-1.1	/
CN1CCN(C(=O)c2ccc3c(c2)S(=O)(=O)c2ccccc2C3=O)CC1	-2.5	-1.7	-1.8	63.1*	-6.4
COc1ccc(/C=C2\Oc3cc(OCC(N)=O)ccc3C2=O)cc1OC	-1.2	-0.3	-1.7	44.8*	-41.0
O=C(N[C@@H]1CC[C@@H](CCNS(=O)(=O)c2ccc(F)cc2)O[C@@H]1CO)c1ccccn1	1.0	1.1	-12.8	8.7	/
CCCC/C=C/[C@H](c1ccccc1)[C@H](CO)Cc1cccnc1	/	/	-3.3	42.4*	-7.7
C[C@@H](NC(=O)c1nc[nH]c1C(=O)N(C)Cc1ccccc1)c1ccccc1	/	4.3	1.5	35.4*	-9.7
C#CCSc1cc(C(F)(F)F)nc(-c2ccccn2)n1	20.2*	-0.9	-4.7	11.4	-2.3
CN(C[C@@H]1[C@@H](c2ccccc2)[C@H](CO)N1C(=O)C1CC1)C(=O)c1ccccn1	/	/	/	54.0*	/
Cc1cccc(NC(=O)CNC(=O)c2sc3ccccc3c2Cl)n1	-3.6	-2.5	-3.0	6.8	-6.1
O=C(NCC[C@@H]1CC[C@H](NS(=O)(=O)c2ccc(Cl)cc2)[C@@H](CO)O1)c1ccccc1F	2.3	-1.1	-4.9	11.9	/
C[C@@H]1CN([C@H](C)CO)S(=O)(=O)c2ccc(/C=C/c3ccccc3)cc2O[C@@H]1CN(C)C(=O)NC1CCCCC1	-9.5	3.3	2.7	-3.5	/
O=C(C[C@@H]1C=C[C@@H](NC(=O)Cc2ccccn2)[C@@H](CO)O1)NCCc1ccncc1	0.4	1.1	0.2	6.1	/
C[C@H](CO)N1C[C@H](C)[C@H](CN(C)Cc2ccccc2)Oc2ncc(C#CCN(C)C)cc2C1=O	18.6*!	-5.2	0.7	9.5	/
CCOC(=O)C1=C(COC(=O)Cc2ccccc2)NC(=O)NC1C (configuration not stated)	-4.8	-0.9	0.5	1.4	-3.5
O=C(NCc1ccccc1)c1ncn(Cc2ccccc2)c1C(=O)NCc1ccccc1	/	-0.3	-4.2	/	-9.6
O=C1CNC[C@H]2[C@@H](c3ccc(C4=CCCCC4)cc3)[C@@H](CO)N12	6.3	-0.5	3.6	0.9	/
CC(C)NC(=O)N[C@@H]1C[C@@H]2O[C@@H](CO)CC[C@@H]2O[C@@H]1CCc1ccc(-c2ccc(F)cc2)cc1	-2.5	-3.8	9.9	-12.7	/
C[C@H](CO)N1C[C@H](C)[C@@H](CN(C)Cc2ccccc2)OCCCC[C@H](C)Oc2ccc(NC(=O)NC3CCCCC3)cc2C1=O	3.2	-5.5	-29.5	4.8	/
SMILES	SIRT5 inh	MLL AF4-AF9 inh	S100A4 inh HTS	DENV2 CPE rescue	CaV13 FRET inh
CCC(C(=O)NCCCN1CCOCC1)n1c2ccccc2c2nc(=O)cc(C)n21 (configuration not stated)	0.2	-8.4	3.3	-4.9	-6.8
N#C[C@@H]1[C@H](c2ccc(C#CC3CCCCC3)cc2)[C@@H](CO)N1C(=O)Cc1ccccn1	-1.6	3.5	-9.4	2.8	/
COc1ccc(N=Nc2cc(OC)c(N)cc2OC)cc1	-0.7	31.5*	-6.9	-1.3	-2.5
COc1ccc(CCN(Cc2cc3cc(C)ccc3[nH]c2=O)C(C)=O)cc1OC	-1.9	-1.3	2.5	13.4	-5.9
COc1ccc(CC(=O)N/N=C(\C)c2cccnc2)cc1	-2.6	1.5	11.8	2.7	-10.1
C[C@H](NC(=O)C[C@H]1C[C@@H]2c3cc(NC(=O)CN(C)C)ccc3O[C@@H]2[C@H](CO)O1)c1ccccc1	2.1	1.5	107.6*	1.1	/
COc1ccc(CN(C)C[C@@H]2OCCCC[C@H](C)Oc3ccc(N(C)C)cc3C(=O)N([C@H](C)CO)C[C@@H]2C)cc1	6.5	8.4	1.9	/	/
O=C1c2ccc([N+](=O)[O-])cc2C(=O)N1Cc1cccnc1	0.8	-6.5	3.8	90.0*	-7.2
O=C(C[C@@H]1C=C[C@H](NC(=O)NC2CCCCC2)[C@@H](CO)O1)NCc1ccc(F)cc1	1.2	-1.6	-1.2	2.9	/
C[C@@H]1CCCCO[C@H](CN(C)S(=O)(=O)c2ccc(F)cc2)[C@@H](C)CN([C@@H](C)CO)C(=O)c2cc(NC(=O)Nc3ccc4c(c3)OCO4)ccc2O1	9.2	0.8	-2.8	-6.6	/
CC(=O)NS(=O)(=O)c1ccc(N2C(=O)c3ccccc3C2=O)cc1	15.4*	-2.1	5.6	1.0	-2.4
COC(=O)C[C@H]1C[C@H]2c3cc(NC(=O)NC4CCCCC4)ccc3O[C@H]2[C@@H](CO)O1	-1.8	-0.3	3.6	3.4	/
O=C(OCc1c(F)cccc1Cl)c1cc([N+](=O)[O-])ccc1N1CCOCC1	6.5	7.0	-1.2	67.8*	-5.7
O=C(CNc1ccc(Br)cc1)c1ccc(O)cc1	17.4*	4.1	-6.8	-6.2	-1.8
Cc1ccc(S(=O)(=O)N(C)C[C@H]2Oc3ccc(NC(=O)NC4CCCCC4)cc3CC(=O)N([C@H](C)CO)C[C@H]2C)cc1	2.5	3.2	-0.2	-3.1	/
O=C(O)c1ccc(-c2ccc(/C=c3/sc4nc5ccccc5n4c3=O)o2)cc1Cl	23.9*	-0.9	32.5	0.7	-5.2
